Measurements taken from ChEMBL document CHEMBL1154326 (J Med Chem, 2009).
Active and inactive are the calls of the source. The rule behind the calls is not given here.

How the values were obtained:
Histamine H2 receptor [1] = biological target: T1, Histamine H2 receptor (Homo sapiens, UniProt P25021); assay: Agonist activity at human histamine H2 receptor expressed in Sf9 cells coexpressing GsalphaS protein by steady-state GTPase assay; format: functional
Summary of the method: (§1)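 Sf9 membranes (10-20 μg protein/tube), washed and resuspended in 10 mM Tris-HCl pH 7.4. H2R as hH2R-GsαS fusion; H3R coexpressed with Giα2, Gβ1γ2, RGS4; H4R as hH4R-RGS19 fusion with Giα2, Gβ1γ2. Buffer: 50 mM Tris/HCl pH 7.4, MgCl2 (H2R 1.0 mM; H3R/H4R 5.0 mM), 100 μM EDTA, 100 μM ATP, 100 nM GTP, 100 μM AppNHp, creatine phosphate/kinase, 0.2% BSA; H4R plus 100 mM NaCl.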

Histamine H3 receptor [2] = biological target: T2, Histamine H3 receptor (Homo sapiens, UniProt Q9Y5N1); assay: Antagonist activity at human histamine H3 receptor expressed in Sf9 cells coexpressing Gialpha-2-Gbeta-1-gamma-2 and RGS4 proteins protein by steady-state GTPase assay; format: functional
T2 sequence (Q9Y5N1 whole entry, the tested form may be a part): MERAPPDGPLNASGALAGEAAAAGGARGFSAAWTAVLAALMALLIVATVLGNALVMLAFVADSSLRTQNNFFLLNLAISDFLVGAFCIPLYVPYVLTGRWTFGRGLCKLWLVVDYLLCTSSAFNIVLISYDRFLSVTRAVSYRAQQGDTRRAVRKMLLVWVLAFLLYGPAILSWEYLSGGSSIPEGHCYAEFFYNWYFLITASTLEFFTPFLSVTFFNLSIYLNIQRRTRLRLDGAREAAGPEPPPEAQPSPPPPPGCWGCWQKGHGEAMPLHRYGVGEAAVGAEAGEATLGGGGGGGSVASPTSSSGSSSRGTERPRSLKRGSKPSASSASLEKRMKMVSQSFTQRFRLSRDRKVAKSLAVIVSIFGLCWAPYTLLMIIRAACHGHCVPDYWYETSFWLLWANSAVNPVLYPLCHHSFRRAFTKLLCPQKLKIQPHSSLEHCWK
Summary of the method: (§2)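 Antagonist-mode steady-state GTPase assay in Sf9 membranes: H1R coexpressed with RGS4; H2R as GsαS fusion; H3R coexpressed with Giα2/Gβ1γ2/RGS4; H4R as RGS19 fusion with Giα2/Gβ1γ2. […] MgCl2: H1R/H2R 1.0 mM, H3R/H4R 5.0 mM; H4R plus 100 mM NaCl. [γ-32P]GTP hydrolysis measured over 20 min at 25 °C. pKB from nonlinear sigmoidal fits; duplicate runs.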

Histamine H2 receptor [3] = biological target: T1, Histamine H2 receptor; assay: Antagonist activity at human histamine H2 receptor expressed in Sf9 cells coexpressing GsalphaS protein by steady-state GTPase assay; format: functional; summary of the method: as §2
Histamine H1 receptor [4] = biological target: T3, Histamine H1 receptor (Homo sapiens, UniProt P35367); assay: Antagonist activity at human histamine H1 receptor expressed in Sf9 cells coexpressing RGS4 by steady-state GTPase assay; format: functional; summary of the method: as §2
T3 sequence (P35367 whole entry): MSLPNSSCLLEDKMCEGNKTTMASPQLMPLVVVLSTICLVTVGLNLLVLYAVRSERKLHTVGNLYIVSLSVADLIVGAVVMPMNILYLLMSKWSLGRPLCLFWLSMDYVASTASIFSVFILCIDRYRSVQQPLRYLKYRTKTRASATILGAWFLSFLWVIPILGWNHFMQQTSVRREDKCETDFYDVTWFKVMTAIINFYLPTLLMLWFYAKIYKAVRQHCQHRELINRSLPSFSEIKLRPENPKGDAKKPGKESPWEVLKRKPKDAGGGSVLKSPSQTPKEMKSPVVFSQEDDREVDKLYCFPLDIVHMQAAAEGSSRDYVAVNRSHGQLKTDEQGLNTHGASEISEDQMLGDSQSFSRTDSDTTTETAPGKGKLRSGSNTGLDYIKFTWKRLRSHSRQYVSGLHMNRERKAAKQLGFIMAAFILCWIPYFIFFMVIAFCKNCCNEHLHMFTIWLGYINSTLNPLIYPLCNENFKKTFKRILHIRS

Histamine H4 receptor [5] = biological target: T4, Histamine H4 receptor (Homo sapiens, UniProt Q9H3N8); assay: Agonist activity at human histamine H4 receptor expressed in Sf9 cells coexpressing RGS19 protein by steady-state GTPase assay; format: functional; summary of the method: as §1
T4 sequence (Q9H3N8 whole entry): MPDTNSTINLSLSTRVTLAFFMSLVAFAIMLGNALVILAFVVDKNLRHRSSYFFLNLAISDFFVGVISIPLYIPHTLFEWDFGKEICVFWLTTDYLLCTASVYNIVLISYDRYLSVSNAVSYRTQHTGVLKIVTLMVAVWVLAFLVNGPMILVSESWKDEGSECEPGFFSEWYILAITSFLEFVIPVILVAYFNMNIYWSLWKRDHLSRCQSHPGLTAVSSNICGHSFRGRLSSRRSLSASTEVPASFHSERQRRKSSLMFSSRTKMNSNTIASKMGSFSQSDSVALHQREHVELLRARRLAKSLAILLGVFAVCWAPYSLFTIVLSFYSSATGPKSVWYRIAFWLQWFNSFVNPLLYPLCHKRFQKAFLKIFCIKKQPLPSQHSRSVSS

Histamine H4 receptor [6] = biological target: T4, Histamine H4 receptor; assay: Antagonist activity at human histamine H4 receptor expressed in Sf9 cells coexpressing RGS19 protein by steady-state GTPase assay; format: functional; summary of the method: as §2
Histamine H3 receptor [7] = biological target: T2, Histamine H3 receptor; assay: Agonist activity at human histamine H3 receptor expressed in Sf9 cells coexpressing Gialpha-2-Gbeta-1-gamma-2 and RGS4 proteins protein by steady-state GTPase assay; format: functional; summary of the method: as §1
Histamine H2 receptor [8] = biological target: T1, Histamine H2 receptor; assay: Agonist activity at human histamine H2 receptor expressed in Sf9 cells coexpressing GsalphaS protein at 1 mM by steady-state GTPase assay; format: functional
Histamine H2 receptor [9] = biological target: T1, Histamine H2 receptor; assay: Antagonist activity at human histamine H2 receptor expressed in Sf9 cells coexpressing GsalphaS protein by steady-state GTPase assay
Histamine H4 receptor [10] = biological target: T4, Histamine H4 receptor; conditions: Sf9
Homo sapiens [11] = species: Homo sapiens; assay: Selectivity for human histamine H4 receptor over human histamine H2 receptor by radioligand displacement assay
Histamine H3 receptor [12] = biological target: T2, Histamine H3 receptor; assay: Displacement of [3H]N-alpah-methylhistamine from human histamine H3 receptor expressed in Sf9 cells
Summary of the method: (§3)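 Competition binding on Sf9 membranes in 12.5 mM MgCl2, 1 mM EDTA, 75 mM Tris/HCl pH 7.4. Protein per tube: 50 μg (H1R, H3R), 120 μg (H4R), 250 μg (H2R). […] 60 min at 25 °C with shaking; PEI-treated GF/C filtration, cold washes, scintillation counting; one-site fits, duplicates.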

Histamine H4 receptor [13] = biological target: T4, Histamine H4 receptor; assay: Displacement of [3H]histamine from human histamine H4 receptor expressed in Sf9 cells; summary of the method: as §3
Homo sapiens [14] = species: Homo sapiens; assay: Selectivity for human histamine H4 receptor over human histamine H3 receptor by steady-state GTPase assay
Homo sapiens [15] = species: Homo sapiens; assay: Selectivity for human histamine H4 receptor over human histamine H1 receptor by radioligand displacement assay
Histamine H4 receptor [16] = biological target: T4, Histamine H4 receptor; assay: Agonist activity at human histamine H4 receptor expressed in Sf9 cell membrane coexpressing RGS19 protein by steady-state GTPase assay; format: functional; summary of the method: as §1
Histamine H1 receptor [17] = biological target: T3, Histamine H1 receptor; assay: Displacement of [3H]mepyramine from human histamine H1 receptor expressed in Sf9 cells; summary of the method: as §3
Histamine H2 receptor [18] = biological target: T1, Histamine H2 receptor; assay: Displacement of [3H]tiotidine from human histamine H2 receptor expressed in Sf9 cells; summary of the method: as §3
Histamine H1 receptor [19] = biological target: T3, Histamine H1 receptor; assay: Agonist activity at human histamine H1 receptor expressed in Sf9 cells coexpressing RGS4 by steady-state GTPase assay; format: functional

T1 sequence (P25021 whole entry, the tested form may be a part): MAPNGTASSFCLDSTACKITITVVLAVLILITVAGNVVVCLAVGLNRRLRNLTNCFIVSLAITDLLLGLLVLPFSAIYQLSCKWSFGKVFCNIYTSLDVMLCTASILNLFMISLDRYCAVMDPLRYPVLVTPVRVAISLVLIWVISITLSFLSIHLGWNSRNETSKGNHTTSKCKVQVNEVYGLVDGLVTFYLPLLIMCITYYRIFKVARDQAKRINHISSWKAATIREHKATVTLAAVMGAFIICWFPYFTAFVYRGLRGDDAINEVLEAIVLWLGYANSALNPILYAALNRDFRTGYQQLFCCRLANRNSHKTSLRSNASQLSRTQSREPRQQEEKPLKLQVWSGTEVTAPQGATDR

SMILES | pKb (Histamine H3 receptor [2]) | pKb (Histamine H2 receptor [3]) | EC50 (Histamine H4 receptor [5]) [nM] | pKb (Histamine H4 receptor [6]) | also measured
NC(=O)NC(=NCCCc1cnc[nH]1)NCCCc1ccccc1 | – | – | – | – | EC50 (Histamine H2 receptor [1]): 0.646 µM
CC(CCN/C(=N\C#N)NCCCCc1c[nH]cn1)c1ccccc1 (stereo unspecified) | 6.19 | < 5 | – | – | pKb (Histamine H1 receptor [4]): < 5
N#C/N=C(/NCCCCc1c[nH]cn1)NCCc1ccccc1 | 5.82 | 5 | 1100 | – | –
Cc1[nH]cnc1CSCCN/C(=N\C#N)NCCCc1ccccc1 | – | 5.74 | – | < 5 | –
N#C/N=C(/NCCCc1ccccc1)NCCc1c[nH]cn1 | 5.18 | – | – | < 5 | pKb (Histamine H1 receptor [4]): < 5; EC50 (Histamine H2 receptor [1]): > 10 µM
N#C/N=C(/NCCCCc1c[nH]cn1)NCCCc1cccnc1 | 6.19 | 5.92 | 1200 | – | –
N#C/N=C(\N)NCCCCc1c[nH]cn1 | – | < 5 | – | – | –
NC(=O)/N=C(/NCCCc1ccccc1)NCCCc1c[nH]cn1 | 6.23 | – | – | 6.77 | pKb (Histamine H1 receptor [4]): < 5
CC(C)CN/C(=N\C#N)NCCCCCc1c[nH]cn1 | 6.57 | < 5 | – | 6.51 | –
N#CNC(=NCCCCc1cnc[nH]1)NCCCc1ccncc1 | – | – | 2570 | – | –
N#CNC(N)=NCCCCc1cnc[nH]1 | – | – | 170 | – | EC50 (Histamine H3 receptor [7]): 251 nM
CC(CCNC(=NCCCCc1cnc[nH]1)NC#N)c1ccccc1 (stereo unspecified) | – | – | 141 | – | –
N#C/N=C(/NCCCC1CCCCC1)NCCc1c[nH]cn1 | – | – | – | 5.57 | –
N#C/N=C(/NCCc1c[nH]cn1)NCCC(c1ccccc1)c1ccccc1 | – | < 5 | – | < 5 | –
N#C/N=C(/NCCCc1c[nH]cn1)NCCc1c[nH]c2ccccc12 | – | < 5 | – | 5.37 | Activity (Histamine H2 receptor [8]): inactive
N#C/N=C(/NCCCCc1c[nH]cn1)NCCCc1ccccc1 | 5.64 | 5.25 | – | – | pKb (Histamine H1 receptor [4]): < 5
CCN/C(=N/C#N)NCCCCCc1c[nH]cn1 | 6.92 | 5.37 | – | 6.47 | –
N#CNC(=NCCCCc1cnc[nH]1)NCCCc1ccccc1 | – | – | 151 | – | –
N#C/N=C(/NCCCc1c[nH]cn1)NCCSc1ccccc1 | – | < 5 | 1290 | – | EC50 (Histamine H2 receptor [1]): 7.24 µM
CN/C(=N\C#N)NCCCCc1c[nH]cn1 | 5.68 | < 5 | 955 | – | pKb (Histamine H1 receptor [4]): < 5
N#C/N=C(/NCCCCc1ccccc1)NCCc1c[nH]cn1 | – | < 5 | > 10000 | – | pKb (Histamine H2 receptor [9]): < 5
N#C/N=C(/NCCCc1c[nH]cn1)NCCc1ccccc1 | – | < 5 | – | 5.32 | Activity (Histamine H2 receptor [8]): inactive
N#C/N=C(/NCCCc1c[nH]cn1)NCCC(c1ccccc1)c1ccccc1 | – | < 5 | – | < 5 | –
N#C/N=C(/NCCCCc1c[nH]cn1)NCCc1c[nH]c2ccccc12 | 6.77 | < 5 | – | 5.8 | –
N#C/N=C(/NCCCCCc1c[nH]cn1)NCCCc1ccccc1 | 6.55 | 5.28 | – | 6.96 | –
N#C/N=C(\NCCSc1ccccc1)NCCc1c[nH]cn1 | – | < 5 | – | 5.05 | –
N#C/N=C(/NCCCCc1c[nH]cn1)NCCCC1CCCCC1 | 5.82 | < 5 | – | 6.35 | –
NC(=O)N=C(NCCCCc1c[nH]cn1)NCCCc1ccccc1 | – | – | – | – | EC50 (Histamine H2 receptor [1]): 0.437 µM

SMILES | pKb (Histamine H3 receptor [2]) | pKb (Histamine H2 receptor [3]) | EC50 (Histamine H4 receptor [5]) [nM] | pKb (Histamine H4 receptor [6]) | also measured
N#C/N=C(/NCCCCc1c[nH]cn1)NCCCc1ccncc1 | 6.11 | 5.11 | – | – | –
NC(=O)/N=C(/NCCCCc1ccccc1)NCCCc1c[nH]cn1 | 6.51 | – | – | 6.33 | –
NC(=O)/N=C(\NCCCCc1c[nH]cn1)NCCCc1ccccc1 | 6.44 | – | – | 7.07 | Activity (Histamine H4 receptor [5]): inactive
CC(C)CN/C(=N\C#N)NCCCCc1c[nH]cn1 | 5.47 | < 5 | 120 | – | pKb (Histamine H1 receptor [4]): < 5
CC(C)N/C(=N/C#N)NCCCCCc1c[nH]cn1 | 6.47 | 5.57 | – | 6.25 | –
N#C/N=C(\NCCCc1ccccc1)NCCCc1c[nH]cn1 | 5.72 | 5.25 | 759 | – | EC50 (Histamine H2 receptor [1]): 14.1 µM
N#C/N=C(/NCCCCc1c[nH]cn1)NCCCc1ccc(F)cc1 | 6.11 | 5.28 | – | 6.59 | –
NC(=O)/N=C(/NCCCc1ccccc1)NCCc1c[nH]cn1 | 8.42 | – | – | 5.89 | pKb (Histamine H1 receptor [4]): < 5; EC50 (Histamine H2 receptor [1]): 2 µM
Cc1[nH]cnc1CSCCN/C(=N/C#N)NCCC(c1ccccc1)c1ccccc1 | – | – | > 10000 | – | pKb (Histamine H2 receptor [9]): 5.8
CN/C(=N\C#N)NCCCCCc1c[nH]cn1 | 6.38 | 5.66 | – | 6.54 | –
N#CNC(=NCCc1cnc[nH]1)NCCCC1CCCCC1 | – | – | – | – | EC50 (Histamine H2 receptor [1]): 3.89 µM
N/C(=N/CCc1ccc(I)cc1)SCCCc1cnc[nH]1 | – | – | – | – | Kinact (Histamine H4 receptor [10]): 13 nM
CC(C)N/C(=N\C#N)NCCCCc1c[nH]cn1 | 5.49 | < 5 | 331 | – | pKb (Histamine H1 receptor [4]): < 5
N#C/N=C(\NCCCCCc1c[nH]cn1)NCCSc1ccccc1 | 6.74 | 5.21 | – | 6.85 | –
Cc1ccc(S(=O)(=O)NC(=N)NCCCc2c[nH]cn2)cc1 | 6.11 | – | – | 5.85 | pKb (Histamine H1 receptor [4]): < 5; EC50 (Histamine H2 receptor [1]): 12 µM
N#C/N=C(/NCCCCc1c[nH]cn1)NCCSc1ccccc1 | 6 | < 5 | 33.9 | – | Selectivity ratio (Homo sapiens [11]): 70; Ki (Histamine H3 receptor [12]): 525 nM; Ki (Histamine H4 receptor [13]): 57.5 nM; Selectivity ratio (Homo sapiens [14]): 30; Selectivity ratio (Homo sapiens [15]): 450; pKb (Histamine H1 receptor [4]): < 5; Activity (Histamine H4 receptor [16]): > 10 nM; Ki (Histamine H1 receptor [17]): 25.7 µM; Ki (Histamine H2 receptor [18]): 4.07 µM
N#C/N=C(/NCCCCc1c[nH]cn1)NCCC(c1ccccc1)c1ccccc1 | – | 5 | – | 5.6 | –
NC(=O)NC(=NCCCc1cnc[nH]1)NCCCCc1ccccc1 | – | – | – | – | EC50 (Histamine H2 receptor [1]): 0.38 µM
CCN/C(=N\C#N)NCCCCc1c[nH]cn1 | 5.54 | < 5 | 708 | – | pKb (Histamine H1 receptor [4]): < 5
N#C/N=C(\NCCCCc1ccccc1)NCCCCc1c[nH]cn1 | 5.54 | 5.03 | – | 6.34 | –
N#C/N=C(\NCCc1ccccc1)NCCc1c[nH]cn1 | – | – | – | 5.18 | Activity (Histamine H2 receptor [8]): inactive
N=C(NCCCc1c[nH]cn1)NS(=O)(=O)CCc1ccccc1 | 6.57 | – | – | 5.85 | EC50 (Histamine H2 receptor [1]): 12 µM
Cc1nc[nH]c1CCN [4-METHYLHISTAMINE] | – | – | 70.8 | – | Activity (Histamine H2 receptor [8]): inactive; EC50 (Histamine H1 receptor [19]): 15.8 µM; EC50 (Histamine H2 receptor [1]): 2.88 µM
N#C/N=C(\NCCCCc1ccccc1)NCCCc1c[nH]cn1 | – | 5.03 | – | 5.22 | EC50 (Histamine H2 receptor [1]): 8.91 µM
N#C/N=C(/NCCCc1c[nH]cn1)NCCCC1CCCCC1 | – | < 5 | – | 5.82 | –
N#C/N=C(/NCCCCc1c[nH]cn1)NCCCc1ccccn1 | 5.89 | 5.48 | 575 | – | –
N#C/N=C(\NCCc1c[nH]cn1)NCCc1c[nH]c2ccccc12 | – | – | – | < 5 | pKb (Histamine H2 receptor [9]): < 5
